In ChEMBL document CHEMBL1828578, “Antimalarial activities of new guanidylimidazole and guanidylimidazoline derivatives” (J Med Chem, 2011):
≈ marks a conversion by molar mass, not a printed value. Calls of active or inactive are those of the source. The rule behind the calls is not given here.

How the values were obtained:
[1] = Metabolic stability of the compound in mouse liver microsomes assessed as half life at 1 uM by LC-MS analysis; assay type: ADME, Microsome
Procedure, shortened: (§1)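 Compound at 1 μM final (from 10 or 20 mM DMSO stocks) was incubated with 0.5 mg/mL pooled human or mouse liver microsomes. The mix held 1.3 mM NADP and 3.3 mM MgCl₂ in 0.1 M PBS pH 7.4, and the reaction was started with 1 U/mL G6PD. Incubation was at 37 °C with shaking, and samples were quenched with cold acetonitrile at 0, 10, 20, 30 and 60 min.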

Plasmodium falciparum [2] = experiment: Antimalarial activity against sporozoites stage of Plasmodium falciparum D6 after 3 days by microdilution technique; assay type: functional, organism-based; settings: D6, 72 h, in the assay text read “blood stage” for “sporozoites stage”
Procedure, shortened: (§2)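 P. falciparum clones were tested in vitro using a modified semiautomated microdilution technique.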

[3] = Metabolic stability of the compound in human liver microsomes assessed as half life at 1 uM by LC-MS analysis; assay type: ADME, Microsome; procedure, shortened: as §1
Plasmodium falciparum [4] = experiment: Antimalarial activity against […] of Plasmodium falciparum TM91C235 after for 3 days by microdilution technique; assay type: functional, organism-based; settings: TM91C235, 72 h; procedure, shortened: as §2
[5] = Metabolic stability of the compound in rhesus monkey microsomes assessed as half life at 1 uM by LC-MS analysis; assay type: ADME, Macaca mulatta, Microsome
Plasmodium falciparum [6] = experiment: Antimalarial activity against […] of Plasmodium falciparum W2 after for 3 days by microdilution technique; assay type: functional, organism-based; settings: W2, 72 h; procedure, shortened: as §2
Mus musculus [7] = experiment: Toxicity against exoerythrocytic mouse model assessed as reduction in body weight at 320 mg/kg/day, po administered one day before infection, on day of infection and one day post infection measured up to 31 days; assay type: organism-based; design: route oral; settings: in vivo, 744 h
Mus musculus [8] = experiment: Toxicity in exoerythrocytic mouse model assessed as reduction in body weight at 160 mg/kg/day, po administered one day before infection, on day of infection and one day post infection measured on day 31; assay type: organism-based; design: route oral; settings: in vivo
Plasmodium berghei [9] = experiment: Antimalarial activity against Plasmodium berghei in exoerythrocytic mouse model assessed as causal prophylaxis at 320 mg/kg/day, po administered one day before infection, on day of infection and one day post infection; assay type: functional, organism-based
Procedure, shortened: (§3)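 P. berghei sporozoite exoerythrocytic mouse model. Compound was ground and suspended in hydroxyethylcellulose plus Tween 80, then given po at several dose levels once daily: the day before, 4 h before, and the day after sporozoite inoculation. Mice alive on day 31 with no parasites in any blood film were scored as protected.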

Plasmodium berghei [10] = experiment: Antimalarial activity against Plasmodium berghei in exoerythrocytic mouse model assessed as causal prophylaxis at 160 mg/kg/day, po administered one day before infection, on day of infection and one day post infection; assay type: functional, organism-based; procedure, shortened: as §3
Plasmodium cynomolgi [11] = experiment: Antimalarial activity against sporozoites stage of Plasmodium cynomolgi infected in Rhesus monkey assessed as delay in patency at 0.316 mg/kg/day, po administered one day before infection, on day of infection and one day post infection; assay type: functional
Procedure, shortened: (§4)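 Causal prophylaxis test in Rhesus monkeys inoculated with P. cynomolgi sporozoites, two monkeys per group. Drug was given orally on days −1, 0 and +1 relative to inoculation. Patency was the first day parasites were detected in blood smears, and the delay was counted against vehicle-treated controls.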

Plasmodium cynomolgi [12] = experiment: Antimalarial activity against sporozoites stage of Plasmodium cynomolgi infected in Rhesus monkey assessed as delay in patency at 1.78 mg/kg/day, po administered one day before infection, on day of infection and one day post infection; assay type: functional; procedure, shortened: as §4
Plasmodium cynomolgi [13] = experiment: Antimalarial activity against sporozoites stage of Plasmodium cynomolgi infected in Rhesus monkey assessed as delay in patency at 50 mg/kg/day, po administered one day before infection, on day of infection and one day post infection; assay type: functional; procedure, shortened: as §4

Structure (SMILES)	half-life at 1 µM [1] [min]	IC50 (Plasmodium falciparum [2]) [µg/mL]	half-life at 1 µM [3] [min]	IC50 (Plasmodium falciparum [4]) [µg/mL]	half-life at 1 µM [5] [min]	IC50 (Plasmodium falciparum [6]) [µg/mL]	Activity (Mus musculus [7])	Activity (Mus musculus [8])	Activity (Plasmodium berghei [9])	Activity (Plasmodium berghei [10])	Time (Plasmodium cynomolgi [11]) [days]	Time (Plasmodium cynomolgi [12]) [days]	Time (Plasmodium cynomolgi [13]) [days]
CC(C)N1CCN=C1/N=C(\N)Nc1ccc(Cl)c(Cl)c1	> 60	1.4 (≈ 4.46 µM)	> 60	1.2 (≈ 3.82 µM)	36.3	0.7 (≈ 2.23 µM)	–	–	–	–	–	–	–
CC(C)N/C(=N\c1ncc[nH]1)Nc1ccc(Cl)c(Cl)c1	37.6	> 5	> 60	> 5	–	0.6 (≈ 1.92 µM)	Toxic	Toxic	–	–	–	–	–
N/C(=N\c1nccn1Cc1ccccc1)Nc1ccc(Cl)c(Cl)c1	37	> 2	> 60	> 2	–	> 2	–	–	inactive	inactive	–	–	–
COc1cc(C)c2c(Oc3cccc(C(F)(F)F)c3)c(OC)cc(NC(C)CCCN)c2n1 (stereo not drawn) [TAFENOQUINE]	–	–	–	–	–	–	–	–	–	–	2	–	–
COc1cc(NC(C)CCCN)c2ncccc2c1 (stereo not drawn) [PRIMAQUINE]	–	–	–	–	–	–	–	–	–	–	–	5	–
CC(C)N1CCN=C1/N=C(/Nc1ccc(Cl)c(Cl)c1)NC(C)(C)C	16.6	0.4 (≈ 1.08 µM)	> 60	–	–	0.4 (≈ 1.08 µM)	Toxic	Toxic	–	inactive	–	–	–
CC(C)(C)Cn1ccnc1/N=C(/Nc1ccc(Cl)c(Cl)c1)NC(C)(C)C	11.7	0.8 (≈ 2.02 µM)	12.1	–	–	0.8 (≈ 2.02 µM)	–	–	inactive	inactive	–	–	–
CC(C)n1ccnc1/N=C(/NC(=O)Cc1ccccc1)Nc1ccc(Cl)c(Cl)c1	50.8	> 5	> 60	> 5	–	> 5	–	–	inactive	inactive	–	–	–
CC(C)n1ccnc1/N=C(/Nc1ccc(Cl)c(Cl)c1)N1CCCCC1	19.7	0.5 (≈ 1.31 µM)	27	0.3 (≈ 0.789 µM)	7.8	0.3 (≈ 0.789 µM)	–	–	inactive	inactive	–	–	–
CC(C)N/C(=N\c1nccn1C(C)C)Nc1ccc(Cl)c(Cl)c1	5.9	2.6 (≈ 7.34 µM)	22.5	2.4 (≈ 6.77 µM)	7.8	0.8 (≈ 2.26 µM)	–	–	–	–	–	–	9
CCC(CC)C(=O)N/C(=N/c1nccn1C(C)C)Nc1ccc(Cl)c(Cl)c1	> 60	1 (≈ 2.44 µM)	> 60	2.9 (≈ 7.07 µM)	–	0.3 (≈ 0.731 µM)	–	–	inactive	inactive	–	–	–
CC(C)N/C(=N\C1=NCCN1C(C)C)Nc1ccc(Cl)c(Cl)c1	13.6	0.5 (≈ 1.4 µM)	50.7	0.7 (≈ 1.96 µM)	–	0.4 (≈ 1.12 µM)	Toxic	Toxic	–	inactive	–	–	–
CC(C)n1ccnc1/N=C(/Nc1ccc(Cl)c(Cl)c1)NC(C)(C)C	18.2	1.1 (≈ 2.99 µM)	40.4	–	–	1 (≈ 2.72 µM)	–	–	inactive	inactive	–	–	–
CC(C)N/C(=N\c1nccn1C(C)(C)C)Nc1ccc(Cl)c(Cl)c1	9	1.4 (≈ 3.8 µM)	48	0.9 (≈ 2.44 µM)	–	0.4 (≈ 1.09 µM)	Toxic	Toxic	–	–	–	–	–
CC(C)n1ccnc1/N=C(\N)Nc1ccc(Cl)c(Cl)c1	27.7	2.8 (≈ 8.97 µM)	> 60	2.4 (≈ 7.69 µM)	> 60	0.7 (≈ 2.24 µM)	–	–	Active	Active	–	–	–
CC(C)n1ccnc1/N=C(/NC(=O)OC(C)(C)C)Nc1ccc(Cl)c(Cl)c1	> 60	> 5	> 60	> 5	–	> 5	–	–	–	–	–	–	–
CC(C)n1ccnc1/N=C(\NCC(C)(C)C)Nc1ccc(Cl)c(Cl)c1	10.8	1.4 (≈ 3.66 µM)	32.9	–	–	0.9 (≈ 2.35 µM)	–	–	inactive	inactive	–	–	–
CC(C)N/C(=N\c1nccn1Cc1ccccc1)Nc1ccc(Cl)c(Cl)c1	18	1.3 (≈ 3.23 µM)	16	2.5 (≈ 6.21 µM)	–	1.6 (≈ 3.98 µM)	–	–	inactive	inactive	–	–	–
CC(C)N1CCN=C1/N=C(/Nc1ccc(Cl)c(Cl)c1)N1CCCCC1	21.5	0.4 (≈ 1.05 µM)	> 60	0.3 (≈ 0.785 µM)	–	0.2 (≈ 0.523 µM)	Toxic	Toxic	–	–	–	–	–
CC(C)n1ccnc1/N=C(/NC(=O)C(C)(C)C)Nc1ccc(Cl)c(Cl)c1	> 60	> 5	> 60	> 5	–	> 5	–	–	inactive	inactive	–	–	–
CC(C)N1CCN=C1/N=C(/Nc1ccc(Cl)c(Cl)c1)NC12CC3CC(CC(C3)C1)C2	> 60	0.3 (≈ 0.669 µM)	> 60	0.2 (≈ 0.446 µM)	–	0.2 (≈ 0.446 µM)	–	–	–	–	–	–	–
N/C(=N\c1ncc[nH]1)Nc1ccc(Cl)c(Cl)c1	23.6	0.5 (≈ 1.85 µM)	42.5	2.5 (≈ 9.26 µM)	–	1.4 (≈ 5.18 µM)	–	–	inactive	inactive	–	–	–
CC(C)(C)n1ccnc1/N=C(\N)Nc1ccc(Cl)c(Cl)c1	48	1.6 (≈ 4.9 µM)	> 60	1.2 (≈ 3.68 µM)	45	0.4 (≈ 1.23 µM)	–	–	inactive	inactive	–	–	–
CC(C)C(=O)N/C(=N/c1nccn1Cc1ccccc1)Nc1ccc(Cl)c(Cl)c1	11	> 2	19.7	> 2	–	> 2	–	–	inactive	inactive	–	–	–
CCC(CC)C(=O)N/C(=N/c1nccn1C(C)(C)C)Nc1ccc(Cl)c(Cl)c1	12.5	> 5	26	> 5	–	> 5	–	–	–	inactive	–	–	–
CC(C)(C)C(=O)N/C(=N/c1nccn1C(C)(C)C)Nc1ccc(Cl)c(Cl)c1	> 60	> 5	> 60	> 5	–	> 5	–	–	–	–	–	–	–
CC(C)C(=O)N/C(=N/c1nccn1C(C)C)Nc1ccc(Cl)c(Cl)c1	> 60	2.5 (≈ 6.54 µM)	> 60	2.2 (≈ 5.75 µM)	–	1 (≈ 2.62 µM)	–	–	–	–	–	–	–
CC(C)N/C(=N\c1nccn1CC(C)(C)C)Nc1ccc(Cl)c(Cl)c1	–	1.1 (≈ 2.88 µM)	20.3	–	–	1.5 (≈ 3.92 µM)	–	–	inactive	inactive	–	–	–
